In ChEMBL document CHEMBL1165965, “Synthesis and structure-activity relationships of 1,2,3,4-tetrahydropyrido[2,3-b]pyrazines as potent and selective inhibitors of the anaplastic lymphoma kinase” (Bioorg Med Chem, 2010):

How the values were obtained:
[1] = target: BMP-2-inducible protein kinase (Homo sapiens) (UniProt Q9NSY1); assay: Inhibition of BIKE at 1 uM
Outline: (§1)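 Ambit KINOMEscan screen at a single concentration across a 250–400 kinase panel, recorded as percent inhibition. Selectivity was expressed as S(90), the fraction of kinases inhibited >90%.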

[2] = target: Mitogen-activated protein kinase kinase kinase 11 (Homo sapiens) (UniProt Q16584); assay: Inhibition of MLK3 at 1 uM
Mitogen-activated protein kinase kinase kinase 11 (Homo sapiens), sequence (Q16584 whole entry, looked up): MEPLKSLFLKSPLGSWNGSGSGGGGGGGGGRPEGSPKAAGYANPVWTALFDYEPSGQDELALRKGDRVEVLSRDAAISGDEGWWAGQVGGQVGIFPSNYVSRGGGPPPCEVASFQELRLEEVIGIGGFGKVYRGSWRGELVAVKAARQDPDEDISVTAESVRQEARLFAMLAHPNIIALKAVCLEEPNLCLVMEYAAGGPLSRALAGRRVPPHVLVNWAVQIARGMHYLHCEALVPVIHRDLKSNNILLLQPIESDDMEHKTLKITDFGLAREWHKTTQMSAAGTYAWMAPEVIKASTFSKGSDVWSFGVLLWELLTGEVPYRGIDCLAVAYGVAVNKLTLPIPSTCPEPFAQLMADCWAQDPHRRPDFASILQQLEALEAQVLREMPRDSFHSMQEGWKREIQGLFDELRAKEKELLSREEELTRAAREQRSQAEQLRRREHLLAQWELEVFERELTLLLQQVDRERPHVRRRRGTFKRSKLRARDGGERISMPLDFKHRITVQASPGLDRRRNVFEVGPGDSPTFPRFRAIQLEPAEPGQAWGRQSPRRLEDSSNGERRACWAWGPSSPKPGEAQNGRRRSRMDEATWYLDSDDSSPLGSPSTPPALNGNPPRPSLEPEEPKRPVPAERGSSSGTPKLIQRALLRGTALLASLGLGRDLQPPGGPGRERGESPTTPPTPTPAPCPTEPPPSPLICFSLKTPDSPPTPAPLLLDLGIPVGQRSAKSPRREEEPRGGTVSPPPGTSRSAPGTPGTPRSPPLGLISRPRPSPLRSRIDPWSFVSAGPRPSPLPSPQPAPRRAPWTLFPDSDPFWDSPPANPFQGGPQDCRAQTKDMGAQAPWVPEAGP
Outline: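 Kinase-panel screen using KINOMEscan technology, with 250–400 kinases per panel. Each compound was tested at a single concentration, and inhibition of each kinase was recorded. Selectivity was summarised as S(90), the fraction of kinases inhibited by more than 90%.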

[3] = target: T1, Serine/threonine-protein kinase 36 (Homo sapiens) (UniProt Q9NRP7); assay: Inhibition of STK36 at 1 uM
T1 sequence (whole entry): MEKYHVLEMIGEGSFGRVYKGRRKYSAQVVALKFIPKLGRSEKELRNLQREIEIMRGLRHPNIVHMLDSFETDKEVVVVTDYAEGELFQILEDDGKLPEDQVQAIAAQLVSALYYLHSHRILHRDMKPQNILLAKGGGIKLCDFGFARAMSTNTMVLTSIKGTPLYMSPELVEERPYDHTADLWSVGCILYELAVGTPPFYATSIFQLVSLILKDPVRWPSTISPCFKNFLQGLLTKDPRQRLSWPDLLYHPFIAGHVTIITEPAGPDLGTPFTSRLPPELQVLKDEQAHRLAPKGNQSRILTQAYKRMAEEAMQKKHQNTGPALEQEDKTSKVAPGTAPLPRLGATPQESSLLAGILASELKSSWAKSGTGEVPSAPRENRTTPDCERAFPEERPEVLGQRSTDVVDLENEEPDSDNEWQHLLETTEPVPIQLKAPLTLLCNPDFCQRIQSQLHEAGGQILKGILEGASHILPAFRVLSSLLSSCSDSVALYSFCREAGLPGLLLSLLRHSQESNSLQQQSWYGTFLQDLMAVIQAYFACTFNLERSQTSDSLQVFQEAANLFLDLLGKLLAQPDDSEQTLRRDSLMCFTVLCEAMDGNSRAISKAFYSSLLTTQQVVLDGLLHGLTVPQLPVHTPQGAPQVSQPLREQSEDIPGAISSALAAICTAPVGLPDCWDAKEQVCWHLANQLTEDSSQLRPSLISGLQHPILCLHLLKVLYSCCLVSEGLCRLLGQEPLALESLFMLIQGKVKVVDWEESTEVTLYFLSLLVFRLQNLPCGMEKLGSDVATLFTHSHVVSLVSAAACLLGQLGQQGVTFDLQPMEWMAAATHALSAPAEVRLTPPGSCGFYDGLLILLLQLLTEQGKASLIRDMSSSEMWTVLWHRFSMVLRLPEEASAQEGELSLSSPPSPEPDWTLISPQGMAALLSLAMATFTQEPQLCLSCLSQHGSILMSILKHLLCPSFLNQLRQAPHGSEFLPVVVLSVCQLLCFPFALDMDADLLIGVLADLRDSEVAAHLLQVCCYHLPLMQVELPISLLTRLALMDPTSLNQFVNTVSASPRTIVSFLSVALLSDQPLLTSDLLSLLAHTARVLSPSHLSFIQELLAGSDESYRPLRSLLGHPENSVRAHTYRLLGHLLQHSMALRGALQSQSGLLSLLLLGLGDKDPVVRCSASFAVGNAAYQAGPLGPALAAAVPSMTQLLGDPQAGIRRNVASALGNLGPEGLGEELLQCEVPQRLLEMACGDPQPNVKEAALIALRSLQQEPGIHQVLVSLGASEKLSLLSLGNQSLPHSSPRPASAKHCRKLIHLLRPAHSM

[4] = target: Tyrosine-protein kinase HCK (Homo sapiens) (UniProt P08631); assay: Inhibition of HCK at 1 uM
Tyrosine-protein kinase HCK (Homo sapiens), sequence (P08631 2-526 limits assumed): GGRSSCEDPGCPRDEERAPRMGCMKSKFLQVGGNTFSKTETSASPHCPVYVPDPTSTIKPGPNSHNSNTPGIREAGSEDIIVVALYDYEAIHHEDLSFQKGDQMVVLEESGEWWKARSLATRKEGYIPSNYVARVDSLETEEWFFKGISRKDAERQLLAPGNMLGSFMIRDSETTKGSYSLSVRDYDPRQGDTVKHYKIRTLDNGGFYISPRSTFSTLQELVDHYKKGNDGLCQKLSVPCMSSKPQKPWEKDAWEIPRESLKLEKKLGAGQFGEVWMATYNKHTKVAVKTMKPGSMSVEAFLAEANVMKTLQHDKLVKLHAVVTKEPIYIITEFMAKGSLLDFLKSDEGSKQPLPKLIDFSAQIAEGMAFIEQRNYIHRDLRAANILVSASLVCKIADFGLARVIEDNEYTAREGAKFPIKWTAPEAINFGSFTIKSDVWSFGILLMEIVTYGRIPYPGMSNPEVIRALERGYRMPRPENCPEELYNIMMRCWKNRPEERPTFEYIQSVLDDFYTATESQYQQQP
Outline: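 Single-concentration screen on the Ambit KINOMEscan platform, run against a panel of 250–400 kinases. Per-kinase inhibition was also summarized as S(90), the fraction of kinases inhibited by more than 90%.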

[5] = target: Calcium/calmodulin-dependent protein kinase type 1 (Homo sapiens) (UniProt Q14012); assay: Inhibition of CAMK1 at 1 uM; outline: as §1
Calcium/calmodulin-dependent protein kinase type 1 (Homo sapiens), sequence (Q14012 whole entry, looked up): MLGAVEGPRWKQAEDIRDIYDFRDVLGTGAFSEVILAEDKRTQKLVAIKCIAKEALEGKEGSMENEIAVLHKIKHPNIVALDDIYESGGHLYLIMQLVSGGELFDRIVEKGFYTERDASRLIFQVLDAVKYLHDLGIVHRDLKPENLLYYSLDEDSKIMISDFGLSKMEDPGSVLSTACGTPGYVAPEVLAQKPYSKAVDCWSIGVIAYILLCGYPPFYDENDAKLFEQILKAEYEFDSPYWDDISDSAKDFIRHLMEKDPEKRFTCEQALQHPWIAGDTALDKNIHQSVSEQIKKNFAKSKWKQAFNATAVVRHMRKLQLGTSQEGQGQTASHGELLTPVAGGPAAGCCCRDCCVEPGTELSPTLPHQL

[6] = test system: Fibroblast growth factor receptor 3 (Homo sapiens), P22607 [G697C]; assay: Inhibition of FGFR3 G697C mutant at 1 uM
Fibroblast growth factor receptor 3 (Homo sapiens), P22607 [G697C], sequence (P22607 whole entry G697C): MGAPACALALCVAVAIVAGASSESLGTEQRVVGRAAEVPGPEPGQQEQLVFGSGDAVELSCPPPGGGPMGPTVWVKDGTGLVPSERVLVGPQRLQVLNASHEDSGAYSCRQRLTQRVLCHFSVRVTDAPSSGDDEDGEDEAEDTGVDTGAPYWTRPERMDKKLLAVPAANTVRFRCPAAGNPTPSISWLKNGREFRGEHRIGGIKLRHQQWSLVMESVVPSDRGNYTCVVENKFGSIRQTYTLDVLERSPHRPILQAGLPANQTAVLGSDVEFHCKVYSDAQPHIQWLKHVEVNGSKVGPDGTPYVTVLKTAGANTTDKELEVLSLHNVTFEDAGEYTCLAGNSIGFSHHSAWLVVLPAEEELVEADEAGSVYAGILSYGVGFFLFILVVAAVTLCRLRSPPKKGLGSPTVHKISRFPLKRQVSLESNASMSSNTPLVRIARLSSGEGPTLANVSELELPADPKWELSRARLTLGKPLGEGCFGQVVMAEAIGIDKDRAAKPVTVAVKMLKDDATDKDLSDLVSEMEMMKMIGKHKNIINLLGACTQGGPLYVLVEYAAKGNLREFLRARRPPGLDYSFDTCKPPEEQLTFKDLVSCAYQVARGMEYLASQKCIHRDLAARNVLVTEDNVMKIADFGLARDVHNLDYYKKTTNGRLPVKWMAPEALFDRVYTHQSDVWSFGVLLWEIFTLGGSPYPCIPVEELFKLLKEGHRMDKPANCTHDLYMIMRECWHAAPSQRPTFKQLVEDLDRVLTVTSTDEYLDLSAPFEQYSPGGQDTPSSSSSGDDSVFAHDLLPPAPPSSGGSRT
Outline: (§2)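 Single-concentration screen using Ambit Bioscience KINOMEscan technology across a panel of 250–400 kinases. Per-kinase inhibition from this screen was summarized as S(90), the fraction of kinases inhibited by more than 90%.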

[7] = target: T2, Muscle, skeletal receptor tyrosine-protein kinase (Homo sapiens) (UniProt O15146); assay: Inhibition of MUSK at 1 uM
T2 sequence (whole entry): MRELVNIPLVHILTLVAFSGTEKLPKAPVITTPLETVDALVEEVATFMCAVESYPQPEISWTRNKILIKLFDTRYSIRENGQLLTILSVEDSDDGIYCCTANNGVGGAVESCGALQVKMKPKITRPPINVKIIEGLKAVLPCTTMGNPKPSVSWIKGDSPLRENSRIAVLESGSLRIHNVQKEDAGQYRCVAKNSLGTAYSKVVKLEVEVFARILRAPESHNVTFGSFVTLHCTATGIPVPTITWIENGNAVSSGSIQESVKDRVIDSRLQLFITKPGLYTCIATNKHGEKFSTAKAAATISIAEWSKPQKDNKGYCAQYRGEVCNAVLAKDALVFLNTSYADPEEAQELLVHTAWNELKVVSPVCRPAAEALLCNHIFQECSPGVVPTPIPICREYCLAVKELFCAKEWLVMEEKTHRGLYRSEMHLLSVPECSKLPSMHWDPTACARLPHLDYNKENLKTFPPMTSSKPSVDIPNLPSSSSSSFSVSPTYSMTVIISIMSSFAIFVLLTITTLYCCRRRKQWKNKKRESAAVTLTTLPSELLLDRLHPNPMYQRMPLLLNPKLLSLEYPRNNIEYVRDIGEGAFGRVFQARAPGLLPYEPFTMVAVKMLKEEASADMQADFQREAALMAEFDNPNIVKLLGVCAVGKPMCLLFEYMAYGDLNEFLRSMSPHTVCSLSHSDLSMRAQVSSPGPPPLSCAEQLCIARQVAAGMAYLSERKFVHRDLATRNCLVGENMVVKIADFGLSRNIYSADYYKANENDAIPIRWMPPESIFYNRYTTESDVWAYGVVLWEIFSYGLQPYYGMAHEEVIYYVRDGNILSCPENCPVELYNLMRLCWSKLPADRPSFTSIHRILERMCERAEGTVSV

[8] = target: Protein-tyrosine kinase 6 (Homo sapiens) (UniProt Q13882); assay: Inhibition of BRK at 1 uM; outline: as §1
Protein-tyrosine kinase 6 (Homo sapiens), sequence (Q13882 whole entry, looked up): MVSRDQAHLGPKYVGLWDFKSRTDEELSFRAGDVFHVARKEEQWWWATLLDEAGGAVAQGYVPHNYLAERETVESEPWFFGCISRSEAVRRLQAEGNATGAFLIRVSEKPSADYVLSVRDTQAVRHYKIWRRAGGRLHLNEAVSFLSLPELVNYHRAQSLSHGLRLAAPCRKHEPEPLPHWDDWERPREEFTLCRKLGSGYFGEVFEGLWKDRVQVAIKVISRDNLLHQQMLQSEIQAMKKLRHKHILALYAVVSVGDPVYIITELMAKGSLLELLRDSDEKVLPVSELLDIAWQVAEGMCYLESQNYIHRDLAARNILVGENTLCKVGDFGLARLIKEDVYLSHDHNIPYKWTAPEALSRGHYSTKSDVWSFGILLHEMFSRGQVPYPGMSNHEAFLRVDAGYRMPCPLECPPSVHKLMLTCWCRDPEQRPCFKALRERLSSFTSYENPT

[9] = target: Cyclin-dependent kinase-like 3 (Homo sapiens) (UniProt Q8IVW4); assay: Inhibition of CDKL3 at 1 uM
Cyclin-dependent kinase-like 3 (Homo sapiens), sequence (Q8IVW4 whole entry, looked up): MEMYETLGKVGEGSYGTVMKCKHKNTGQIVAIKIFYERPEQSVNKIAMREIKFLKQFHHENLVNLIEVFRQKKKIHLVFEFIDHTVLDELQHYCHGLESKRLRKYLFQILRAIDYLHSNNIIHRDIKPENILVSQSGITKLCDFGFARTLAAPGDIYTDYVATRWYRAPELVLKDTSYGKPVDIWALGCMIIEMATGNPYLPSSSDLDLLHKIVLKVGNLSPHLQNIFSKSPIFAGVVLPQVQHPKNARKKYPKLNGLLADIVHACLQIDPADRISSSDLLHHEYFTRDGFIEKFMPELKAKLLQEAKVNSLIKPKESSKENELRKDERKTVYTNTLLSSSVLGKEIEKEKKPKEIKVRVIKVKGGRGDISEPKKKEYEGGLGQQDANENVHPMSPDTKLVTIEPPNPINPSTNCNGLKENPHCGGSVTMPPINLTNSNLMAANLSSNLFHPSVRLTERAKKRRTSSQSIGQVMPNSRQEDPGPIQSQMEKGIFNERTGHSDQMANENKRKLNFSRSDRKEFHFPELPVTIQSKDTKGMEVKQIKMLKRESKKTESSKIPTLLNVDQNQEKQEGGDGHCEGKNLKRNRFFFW

[10] = target: Ephrin type-A receptor 4 (Homo sapiens) (UniProt P54764); assay: Inhibition of EPHA4 at 1 uM; outline: as §2

BMP-2-inducible protein kinase (Homo sapiens), sequence (Q9NSY1 whole entry, looked up): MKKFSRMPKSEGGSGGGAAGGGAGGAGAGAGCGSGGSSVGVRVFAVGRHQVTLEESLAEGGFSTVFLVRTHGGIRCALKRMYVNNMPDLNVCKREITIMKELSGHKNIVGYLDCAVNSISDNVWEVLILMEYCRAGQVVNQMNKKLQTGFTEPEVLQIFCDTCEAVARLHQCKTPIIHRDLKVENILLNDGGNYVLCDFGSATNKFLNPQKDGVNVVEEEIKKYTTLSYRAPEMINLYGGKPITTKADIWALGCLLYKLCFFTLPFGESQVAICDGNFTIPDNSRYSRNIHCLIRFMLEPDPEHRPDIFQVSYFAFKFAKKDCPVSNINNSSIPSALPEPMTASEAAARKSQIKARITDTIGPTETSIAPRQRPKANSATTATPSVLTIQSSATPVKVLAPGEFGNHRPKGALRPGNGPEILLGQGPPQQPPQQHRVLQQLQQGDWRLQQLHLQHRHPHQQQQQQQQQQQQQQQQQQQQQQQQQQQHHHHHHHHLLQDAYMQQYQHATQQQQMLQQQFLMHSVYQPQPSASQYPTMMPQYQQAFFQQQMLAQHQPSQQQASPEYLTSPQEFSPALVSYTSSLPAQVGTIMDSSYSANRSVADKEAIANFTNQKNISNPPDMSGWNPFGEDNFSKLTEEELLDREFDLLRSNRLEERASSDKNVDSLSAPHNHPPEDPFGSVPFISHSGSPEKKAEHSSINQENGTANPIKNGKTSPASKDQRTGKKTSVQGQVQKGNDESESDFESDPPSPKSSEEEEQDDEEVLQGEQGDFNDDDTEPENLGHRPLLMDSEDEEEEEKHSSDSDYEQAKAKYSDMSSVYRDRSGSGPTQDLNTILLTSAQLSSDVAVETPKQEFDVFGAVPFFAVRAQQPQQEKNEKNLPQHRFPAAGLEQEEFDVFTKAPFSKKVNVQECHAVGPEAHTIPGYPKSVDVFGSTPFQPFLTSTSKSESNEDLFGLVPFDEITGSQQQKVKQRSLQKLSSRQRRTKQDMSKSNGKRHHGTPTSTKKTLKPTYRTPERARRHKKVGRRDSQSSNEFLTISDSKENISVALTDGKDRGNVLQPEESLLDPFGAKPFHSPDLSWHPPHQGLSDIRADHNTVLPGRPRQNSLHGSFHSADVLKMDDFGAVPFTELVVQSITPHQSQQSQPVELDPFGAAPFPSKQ

inhibition [1] [%] | inhibition [2] [%] | inhibition [3] [%] | inhibition [4] [%] | inhibition [5] [%] | inhibition [6] [%] | inhibition [7] [%] | inhibition [8] [%] | inhibition [9] [%] | inhibition [10] [%] | Structure (SMILES)
< 50 | < 50 | < 50 | < 50 | < 50 | < 50 | < 50 | < 50 | < 50 | < 50 | CN1CCN(c2ccc(-c3cnc4c(c3)N(Cc3cc(F)ccc3F)CCN4)cn2)CC1
84 | < 50 |  | < 50 | < 50 | < 50 | < 50 | < 50 |  | < 50 | O=C(c1ccc(-c2cnc3c(c2)N(Cc2cc(Cl)ccc2C(F)(F)F)CCN3)cc1)N1CCC(N2CCCC2)CC1
< 50 | < 50 |  | < 50 | < 50 | < 50 | < 50 | < 50 |  | < 50 | O=C(c1ccc(-c2cnc3c(c2)N(Cc2cc(Cl)ccc2C(F)(F)F)CCN3)cc1)N1CCCCC1
< 50 | < 50 | < 50 | < 50 | < 50 | < 50 | < 50 | < 50 | < 50 | < 50 | CN1CCN(c2ccc(-c3cnc4c(c3)N(Cc3c(F)ccc(F)c3Cl)CCN4)cn2)CC1
< 50 | < 50 |  | < 50 | < 50 | < 50 | < 50 | < 50 |  | < 50 | COC1CCN(C(=O)c2ccc(-c3cnc4c(c3)N(Cc3cc(Cl)ccc3C(F)(F)F)CCN4)cc2)CC1
< 50 | < 50 |  | < 50 | < 50 | < 50 | < 50 | < 50 |  | < 50 | O=C(O)c1ccc(-c2cnc3c(c2)N(Cc2cc(Cl)ccc2C(F)(F)F)CCN3)cc1
< 50 | < 50 | < 50 | < 50 | < 50 | < 50 | < 50 | < 50 | < 50 | < 50 | CC(=O)N1CCN(c2cc(-c3cnc4c(c3)N(Cc3cc(Cl)ccc3C(F)(F)F)CCN4)ccn2)CC1
< 50 | < 50 | < 50 | < 50 | < 50 | < 50 | < 50 | < 50 | < 50 | < 50 | FC(F)(F)c1ccc(Cl)cc1CN1CCNc2ncc(-c3ccnc(N4CCNCC4)c3)cc21
< 50 | < 50 | < 50 | < 50 | < 50 | < 50 | < 50 | < 50 | < 50 | < 50 | CN1CCN(c2ccc(-c3cnc4c(c3)N(Cc3cc(Cl)ccc3C(F)(F)F)CCN4)cn2)CC1
< 50 | < 50 | < 50 | < 50 | < 50 | < 50 | < 50 | < 50 | < 50 | < 50 | CN1CCN(c2ccc(-c3cnc4c(c3)N(Cc3cc(Cl)ccc3Cl)CCN4)cn2)CC1
